Measured values pooled from the literature.
Each line is one published result; the experiments were not run side by side.
Target: Casein kinase I isoform delta (CSNK1D, Homo sapiens, UniProt P48730)

C[C@H]1CCN(c2nccc(-c3cnn4ncccc34)n2)C1
remaining binding (binding; 1 µM): 71%

COc1ccc2c(c1)O[C@H](c1ccc(OC)c(OC)c1)C[C@@H]2NC(=O)C1(c2ccc3c(c2)OC(F)(F)O3)CC1
remaining binding (cell-free assay; competition with immobilised ligand; 1 µM): 92%

O=C(NCCCN1CCOCC1)c1ccc(Nc2nccc(-c3cc4ccccc4s3)n2)cc1
remaining binding (binding; competition with immobilised ligand; 1 µM): 92%

O=C(Nc1cccnn1)N1CCC(=Cc2cccc(Oc3ccc(C(F)(F)F)cn3)c2)CC1
remaining binding (cell-free assay; competition with immobilised ligand; 1 µM): 100%

O=C(Nc1c[nH]nc1C(=O)NC1CCNCC1)c1cc(F)cc(F)c1
remaining binding (binding; competition with immobilised ligand; 1 µM): 95%

O=C(c1ccc(Nc2nccc(-c3cc4ccccc4s3)n2)cc1)N1CCC(N2CCCC2)CC1
remaining binding (binding; competition with immobilised ligand; 1 µM): 100%

CN(C)c1ncc(F)c(-c2cnn3ncccc23)n1
remaining binding (binding; 1 µM): 100%

CNC(=O)Nc1ccc2c(c1)[C@@]1(CC2)OC(=O)N(CC(=O)N(Cc2ccc(F)cc2)[C@@H](C)C(F)(F)F)C1=O
remaining binding (cell-free assay; competition with immobilised ligand; 1 µM): 100%

c1cnn2ncc(-c3ccnc(N4CCC45COC5)n3)c2c1
remaining binding (binding; 1 µM): 41%

COc1cnc(Nc2cccc(S(N)(=O)=O)c2)nc1N1CCN(c2ccccc2)CC1
remaining binding (binding; competition with immobilised ligand; 1 µM): 97%

CN(CCCC(F)(F)F)c1nccc(-c2cnn3ncccc23)n1
remaining binding (binding; 1 µM): 100%

O=C(c1ccc(Nc2ncc(Cl)c(-c3cc4ccccc4s3)n2)cc1)N1CCC(N2CCCC2)CC1
remaining binding (binding; competition with immobilised ligand; 1 µM): 100%

C[C@@H]1CN(c2cc(-c3n[nH]c4ccc(OC5(C)CC5)cc34)ncn2)C[C@H](C)O1
remaining binding (cell-free assay; competition with immobilised ligand; 0.1 µM): 80%

CC(C)(C)c1ccc(-c2nc(CBr)nn2-c2cccc(O)c2)cc1
remaining binding (cell-free assay; competition with immobilised ligand; 10 µM): 82%

CNC(=O)Nc1ccc2c(c1)CC[C@@]21OC(=O)N(CC(=O)N(Cc2ccc(F)cc2)[C@@H](C)C(F)(F)F)C1=O
remaining binding (cell-free assay; competition with immobilised ligand; 1 µM): 99%

CN(C)c1nccc(-c2cnc3ncccn23)n1
remaining binding (binding; 1 µM): 57%

CCN1CCN(Cc2ccc(C(=O)Nc3ccc(C)c(Oc4ccc5c(c4)CC(=O)N5)c3)cc2C(F)(F)F)CC1
remaining binding (binding; competition with immobilised ligand; 1 µM): 88%

COc1ncc2cc3ccccc3nc2c1C#N
remaining binding (cell-free assay; competition with immobilised ligand; 5 µM): 93%

CC(=O)C1=C(C)N(c2cccc(C(F)(F)F)c2)C(=O)N[C@@H]1c1ccc(C#N)nc1
remaining binding (cell-free assay; competition with immobilised ligand; 1 µM): 100%

NC(=O)c1nc(Nc2ccccc2)sc1NC(=O)C1CCCCC1
remaining binding (cell-free assay; competition with immobilised ligand; 10 µM): 6.8%

N#Cc1ccc(Nc2ccc3[nH]c(=O)[nH]c3c2)c(Cl)c1
remaining binding (cell-free assay; competition with immobilised ligand; 1 µM): 100%

Nc1ncc2c(n1)-c1c([nH]c3ccc(C#CC4CC4)cc13)CCCC2
remaining binding (binding; competition with immobilised ligand; 1 µM): 91%

CN(C)c1nccc(-c2cnn3ncccc23)n1
remaining binding (binding; 1 µM): 62%

c1cncc(-c2cccc(Nc3nccc(NC4CCCCC4)n3)c2)c1
remaining binding (binding; competition with immobilised ligand; 10 µM): 55%
